S1P4 ag: S1P4 receptor agonists, primary screen, cell-based; S1P4-expressing cell line, agonist reporter assay; Sphingosine 1-phosphate receptor 4 (Homo sapiens), O95977; activation, % at 4.98 µM; AID 1509, 2009; 220,000 tested, 0.35% active; in the data active = activation above about 11%;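 also: 0% = DMSO vehicle and 100% = reference agonist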
NPY Y1 blocker: NPY-Y1 receptor antagonists, primary screen, cell-based. Neuropeptide Y receptor type 1 (Homo sapiens), P25929. HEK293-CNG Y1 cells, membrane potential fluorescence; NPY at EC95, then isoproterenol. inhibition, % at 3.6 µM. 200,000 tested, 1% active. AID 1040, 2008;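 active = inhibition above the campaign mean inhibition of all tested compounds plus 3 SD, cut at about 20% in these data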;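 also: 0% = DMSO wells given NPY plus isoproterenol and 100% = isoproterenol alone without NPY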
Target sequence (P25929 whole entry, looked up): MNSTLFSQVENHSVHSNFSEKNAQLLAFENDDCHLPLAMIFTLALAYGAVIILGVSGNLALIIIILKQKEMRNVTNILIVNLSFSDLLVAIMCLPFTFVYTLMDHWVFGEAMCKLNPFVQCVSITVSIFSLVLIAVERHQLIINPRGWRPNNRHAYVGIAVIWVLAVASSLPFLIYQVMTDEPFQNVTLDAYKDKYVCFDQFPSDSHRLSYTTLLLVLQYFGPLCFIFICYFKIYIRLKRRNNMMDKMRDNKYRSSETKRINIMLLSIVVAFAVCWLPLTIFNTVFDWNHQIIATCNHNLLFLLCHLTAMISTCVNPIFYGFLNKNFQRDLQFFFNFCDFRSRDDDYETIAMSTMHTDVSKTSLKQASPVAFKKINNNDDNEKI
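Material: HEK293 cells with Y1 receptor plus CNG channel; times: compound incubation 1 h at room temperature, readout 45 min post-stimulation; signal: fluorescence, membrane potential probe; read-out basis: fluorescence ratio normalized to % inhibition between controls; benchmarks: full-block control isoproterenol-only wells, zero-block control NPY plus isoproterenol wells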
S1P4 antag: S1P4 receptor antagonists, primary screen, cell-based; Sphingosine 1-phosphate receptor 4 (Homo sapiens), O95977; S1P4-expressing cells, antagonist mode, reporter read-out; 220,000 tested, 0.26% active; AID 1510, 2009; inhibition, % at 4.98 µM; in the data active = inhibition above about 29%;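 also: 0% = wells stimulated with agonist and 100% = vehicle wells without agonist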
NPY1 pot ag: NPY-Y1 receptor potentiators or agonists, primary screen, cell-based; Neuropeptide Y receptor type 1 (Homo sapiens), P25929; NPY-Y1 expressing cells, potentiator/agonist activation; activation, % at 3.6 µM; 220,000 tested, 0.37% active; in the data active = activation above about 33%, passing the limit was not always enough;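 also: cells stimulated with NPY at EC10 then isoproterenol at EC100; 0% = low agonist plus stimulus and 100% = saturating agonist plus stimulus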
NPY2 pot ag: NPY-Y2 potentiators or agonists, primary screen, cell-based; Neuropeptide Y receptor type 2 (Homo sapiens), P49146; cells expressing NPY-Y2, potentiator/agonist read-out; activation, % at 3.6 µM; 220,000 tested, 0.45% active; in the data active = activation above about 27%;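 also: cells stimulated with NPY near EC25 plus isoproterenol at EC100; 0% = vehicle plus submaximal agonist and 100% = vehicle plus saturating agonist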
NPY-Y2 antag: NPY-Y2 receptor antagonists, primary screen, cell-based | inhibition, % at 2.7 µM | NPY-Y2 expressing cells, antagonist mode | 140,000 tested, 0.99% active | Neuropeptide Y receptor type 2 (Homo sapiens), P49146 | AID 793, 2007;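 also: 0% = vehicle with agonist challenge and 100% = reference antagonist with challenge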
NPY1 antag conf: NPY-Y1 receptor antagonists, retest of hits, confirmation, HEK293-CNG cells, membrane potential fluorescence, triplicate | 1,200 tested, 21% active | cAMP; NPY challenge against isoproterenol-raised cAMP | shares compounds with NPY Y1 blocker | AID 1254, 2008 | inhibition, % at 3.6 µM; in the data active = inhibition above about 20%;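 also: 0% = vehicle with agonist plus stimulus and 100% = stimulus alone without agonist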
NPY2 antag ctr: NPY-Y2 receptor antagonists, selectivity check, confirmation, counter-screen for NPY-Y1 antagonist project, HEK293-CNG cells, membrane potential fluorescence, triplicate. shares compounds with NPY Y1 blocker. antagonism; cells given NPY, then isoproterenol. inhibition, % at 3.6 µM. 1,200 tested, 28% active;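 also: 0% = DMSO with agonist challenge and 100% = reference antagonist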
* = called active by the depositor. An excerpt weighted towards active compounds, which were near 2.4% of everything screened. Rule as the data show it, unless noted: active = inhibition above about 17%; inactive = the rest.

Screening CCN(CC)CCNC(C(=O)Nc1cccc(C(C)=O)c1)c1ccccc1 (centres undefined) returned S1P4 ag -2, NPY Y1 blocker 2, S1P4 antag 16, NPY1 pot ag -7 and NPY2 pot ag -12.
`COC(=O)C/C=C/[C@@H](C)[C@@H](/C=N/OC[C@@H](C)[C@H](OCc1ccccc1)C(C)C)NS(=O)(=O)c1ccc(C)cc1` gave S1P4 ag 2, NPY Y1 blocker 0, S1P4 antag -18, NPY1 pot ag -10, NPY2 pot ag -6 and NPY-Y2 antag 1.
`C=CCC1(Cl)C(=O)C(Cl)=C(N2CCOCC2)C1(OC)OC` (centres undefined) gave S1P4 ag 0, S1P4 antag 3, NPY1 pot ag 18 and NPY2 pot ag 2.
c1ccc2c(c1)CC/C2=N/Nc1nc2ccccc2[nH]1 was read as S1P4 ag 0, NPY Y1 blocker 26*, S1P4 antag -9, NPY1 pot ag -37, NPY2 pot ag -11, NPY1 antag conf 20* and NPY2 antag ctr 21*.
Screening CCOC(=O)c1c(C)n(-c2ccc(C)cc2)c2ccc(O)c(CN(C)C)c12 returned S1P4 ag 0, NPY Y1 blocker 51*, S1P4 antag -11, NPY1 pot ag -43, NPY2 pot ag -14, NPY1 antag conf 52* and NPY2 antag ctr 55*.
CNC(=S)Nc1ccc2nc(C)oc2c1 was read as S1P4 ag -1, NPY Y1 blocker -1, S1P4 antag 10, NPY1 pot ag 13 and NPY2 pot ag 0.
For Cc1cccc2cc(CN(Cc3ccccc3)C(=S)NCCCN(C)C)c(=O)[nH]c12 the results were S1P4 ag -2, NPY Y1 blocker 28*, S1P4 antag -2, NPY1 pot ag -62, NPY2 pot ag -28, NPY1 antag conf 8 and NPY2 antag ctr 14.
COC(=O)c1[nH]c2c(c1C)C(=O)CCC2 was read as S1P4 ag 1, NPY Y1 blocker 31*, S1P4 antag 1, NPY1 pot ag -5, NPY2 pot ag 4, NPY-Y2 antag 0, NPY1 antag conf -4 and NPY2 antag ctr 2.
`NC(=O)CNC(=O)c1ccc(Cl)cc1` gave S1P4 ag 2, S1P4 antag 5, NPY1 pot ag 16 and NPY2 pot ag -7.
CCOC(=O)Cn1nnc2c(sc3nc4c(c(-c5ccccc5)c32)CCC4)c1=O was read as S1P4 ag 0, NPY Y1 blocker 8, S1P4 antag -5, NPY1 pot ag -2, NPY2 pot ag -8 and NPY-Y2 antag 4.
`CN1CCN(C(=O)c2ccccc2-c2nc(-c3ccccc3)no2)CC1` gave S1P4 ag 2, NPY Y1 blocker 28*, S1P4 antag 1, NPY1 pot ag 14, NPY2 pot ag 9, NPY-Y2 antag 3, NPY1 antag conf 0 and NPY2 antag ctr 2.
`Cc1cc(/C=C2/SC(=S)N(c3cccc(C(F)(F)F)c3)C2=O)c(C)n1-c1cccnc1` gave S1P4 ag 1, NPY Y1 blocker 48*, S1P4 antag -21, NPY1 pot ag -78, NPY2 pot ag 7, NPY-Y2 antag 13, NPY1 antag conf 35* and NPY2 antag ctr 24*.
`O=C(Cc1ccccc1)Nc1scc(-c2ccccc2)c1C(=O)N1CCOCC1` gave S1P4 ag 0, NPY Y1 blocker -1, S1P4 antag 17, NPY1 pot ag 15, NPY2 pot ag -17 and NPY-Y2 antag 3.
Screening C=CCNCCOc1ccc(C(C)(C)c2ccccc2)cc1 returned S1P4 ag 2, NPY Y1 blocker 8, S1P4 antag 11, NPY1 pot ag -16, NPY2 pot ag 6 and NPY-Y2 antag 8.
